Records with an inconclusive call do not appear.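 Rule for the calls, unless noted: active = inhibition over a set limit, the all-compound mean plus 3 SD, in both replicate runs; inconclusive = over that limit in just one replicate run; inactive = at or under that limit in both runs.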
Experiments:
[1] = OD615 S. cerevisiae growth inhibition, permissive medium, pilot counter-assay, permissive growth control for S. cerevisiae lifespan shortening project (AID 705;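 active = growth inhibition above 25% in both replicates, a cutoff set 3 SD above the mean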); details: OD615, 24 h, at 10 µM, hits give high values
Outline: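 Test system: Saccharomyces cerevisiae strain carrying genetically modified DeaD replicative-lifespan system; buffer or medium: SC raffinose/galactose permissive medium; dosing: one dose 10 µM, DMSO 0.25% final; times: 24 h exposure, 30 °C; measured by: OD at 615 nm; read-out basis: growth inhibition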

[2] = Restrictive medium S. cerevisiae growth inhibition, OD615, pilot screen of yeast lifespan reduction project, restrictive growth control (AID 706;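 active = growth inhibition above a set limit, 3 SD over mean compound inhibition, in both replicates, cut at about 43% in these data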;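 note: modified DeaD lifespan yeast strain shifted to restrictive glucose medium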); details: OD615, 48 h, at 10 µM, hits give high values
Outline: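 material = engineered S. cerevisiae DeaD strain | buffer or medium = glucose-based CSMM-D restrictive medium | dosing = one concentration, 10 µM final, 0.25% DMSO | schedule = 4 h pre-growth plus 48 h compound exposure, 30 °C | detection = OD615 absorbance reading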

[3] = viability gain of MRP-1-high H69AR cells under doxorubicin, pilot screen, MRP-1 activator project, CellTiter-Glo, duplicate (AID 807;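 active = viability increase at or above a cutoff of the median across tested compounds plus 3 SD, cut at about 8.5% in these data, passing the limit was not always enough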;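 note: compound pretreatment 18-22 h then 72 h combined with doxorubicin; 0% = doxorubicin alone and 100% = vehicle without doxorubicin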); details: H69AR viability with doxorubicin, CellTiter-Glo luminescence; at 10 µM; hits give high values
[4] = growth suppression of beta-catenin knockout HCT116, pilot screen, human colon tumor cells (AID 823;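 active = cell viability at or below a set limit in both duplicate runs, the limit being the all-compound median minus 4 SD, cut at about 23% in these data, passing the limit was not always enough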;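 note: 0% = wells killed by 20 µM Hyamine and 100% = untreated DMSO cell wells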); details: CellTiter-Glo, 60 h, at 10 µM, hits give low values
[5] = growth suppression of PTEN-deleted HCT116, pilot screen, cell-based, HCT116 clonal line, CellTiter-Glo (AID 824;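 active = viability at or below 27.92% in each of two runs, the all-compound median minus 4 SD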;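 note: 0% = 20 µM Hyamine control and 100% = vehicle cell control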); details: 60 h, at 10 µM, hits give low values
[6] = inhibitors of the yeast RAM network, pilot screen, dse1pr::URA3 reporter, 5-FOA selection (AID 869);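 note: 0% = DMSO wells with no growth and 100% = 10 µM 1-NA-PP1 with full growth; RAM network block rescues cells from 5-FOA so hits raise OD615 growth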; details: S. cerevisiae dse1pr::URA3 5-FOA growth, OD615, 2 d; at 10 µM; hits give high values; strain carries analog-sensitive mutant Cbk1 kinase
[7] = RAM signaling pathway blockade in yeast – S. cerevisiae, Pdr1DBD-CYC8 efflux-inhibited sensitized strain, primary screen (AID 1298;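 active = RAM network inhibition above 8.4% in each of two replicates, 3 SD over the compound average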;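 note: 0% = DMSO untreated cells without growth and 100% = 10 µM 1-NA-PP1 full growth; higher means more yeast growth rescued from 5-FOA killing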); details: S. cerevisiae cbk1-as DSE1-URA3 strain, 5-FOA growth OD615, 2 d; at 50 µM; hits give high values

COc1ccc(NS(=O)(=O)c2ccc(NS(=O)(=O)c3ccc(C)cc3)cc2)nn1
inactive: growth inhibition [1] -13.5% | growth inhibition [2] -7.58% | viability increase [3] 1.15% | viability [4] 92.9% | viability [5] 96.8% | inhibition [6] 2.95% | RAM network inhibition [7] 4.16%

CCCc1cc(C(=O)N(C2CCCCC2)C2CCCCC2)no1
inactive: growth inhibition [1] 4.36% | growth inhibition [2] 14.7% | viability increase [3] -5.51% | viability [4] 74.5% | viability [5] 80.8% | inhibition [6] 1.57% | RAM network inhibition [7] 6.03%

COCCOC(=O)C1=C(C)NC2=C(C(=O)CC(C)(C)C2)C1c1ccc(N(C)C)cc1 (configuration not stated)
inactive: growth inhibition [1] -16.1% | growth inhibition [2] -21.2% | viability increase [3] -0.49% | viability [4] 97.4% | viability [5] 98.3% | inhibition [6] -0.03% | RAM network inhibition [7] 3.6%

O=C(Cn1ncc2c(=O)oc3ccccc3c21)N1CCCN(Cc2ccccc2F)C1
inactive: growth inhibition [1] -3.74% | growth inhibition [2] 2.98% | viability increase [3] -3.74% | viability [4] 101% | viability [5] 94.1% | inhibition [6] 1.55% | RAM network inhibition [7] 1.79%

O=S(=O)(NCCOCCNS(=O)(=O)c1ccccc1)c1ccccc1
inactive: growth inhibition [1] -6.38% | growth inhibition [2] -1.27% | viability increase [3] 0.8% | viability [4] 91.2% | viability [5] 96.1% | inhibition [6] 0.05% | RAM network inhibition [7] 1.94%

COCCCNC(=O)Cn1nnc(-c2ccc(NC(=O)c3ccc(F)cc3)cc2)n1
inactive: growth inhibition [1] -9.11% | growth inhibition [2] -28.5% | viability increase [3] 0.73% | viability [4] 99.7% | viability [5] 96.8% | inhibition [6] 0.705% | RAM network inhibition [7] 4.54%

Cc1ccccc1-n1nc(-c2ccc(N)cc2)cc1N
inactive: growth inhibition [1] 3.39% | growth inhibition [2] 2.1% | viability increase [3] -2.52% | viability [4] 101% | viability [5] 94.7% | inhibition [6] 0.8% | RAM network inhibition [7] 2.8%

Cc1cc(Nc2ccc(F)cc2)n2nc(C)nc2n1
inactive: growth inhibition [1] -2.01% | growth inhibition [2] 4.12% | viability increase [3] -0.76% | viability [4] 100% | viability [5] 97.2% | inhibition [6] -0.875% | RAM network inhibition [7] 0.55%

COc1ccc(CNC(=O)c2cnc3scc(C)n3c2=O)cc1
inactive: growth inhibition [1] -13.9% | growth inhibition [2] -6.35% | viability increase [3] 3.79% | viability [4] 102% | viability [5] 93.8% | inhibition [6] 0.925% | RAM network inhibition [7] 11.9%

CN(C)CCCNCCCNC(=O)/C(=N\O)c1ccccn1
inactive: growth inhibition [1] -3.34% | growth inhibition [2] -2.4% | viability increase [3] 1.1% | viability [4] 93.3% | viability [5] 105% | inhibition [6] 1.53% | RAM network inhibition [7] 2.45%

Cc1noc(C(=O)Nc2c(C)n(C)n(-c3ccccc3)c2=O)c1Cl
inactive: growth inhibition [1] -13.3% | growth inhibition [2] -16.6% | viability increase [3] -2.04% | viability [4] 95% | viability [5] 98.7% | inhibition [6] 1.79% | RAM network inhibition [7] 0.38%

CC(=O)Nc1ccc(S(=O)(=O)N2CCC(c3nc4ccc(C)cc4[nH]3)CC2)cc1
inactive: growth inhibition [1] -24.1% | growth inhibition [2] 2.08% | viability increase [3] -3.15% | viability [4] 51.2% | inhibition [6] 1.47% | RAM network inhibition [7] 9.15%

CC(=O)c1cccc(NC(=O)C2CCN(S(=O)(=O)c3ccc(F)cc3)CC2)c1
inactive: growth inhibition [1] -6.23% | growth inhibition [2] 1.16% | viability increase [3] -2.82% | viability [4] 92% | viability [5] 93.5% | inhibition [6] 3.66% | RAM network inhibition [7] 5.67%

Cc1ccc(C(=O)c2cn[nH]c2-c2cc(Cl)ccc2O)cc1
inactive: growth inhibition [1] 7.61% | growth inhibition [2] 1.2% | viability increase [3] -0.14% | viability [4] 95.7% | inhibition [6] 1.08% | RAM network inhibition [7] -1.14%

Cc1cccc(N(C)c2cc(C)nc3ncnn23)c1
inactive: growth inhibition [1] 2.75% | growth inhibition [2] 3.99% | viability increase [3] -1.19% | viability [4] 97.3% | viability [5] 99.6% | inhibition [6] 0.99% | RAM network inhibition [7] 4.73%

CCCCCn1c(CNC(=O)CC)nc2ccccc21
inactive: growth inhibition [1] -6.04% | growth inhibition [2] -11.1% | viability increase [3] 0.02% | viability [4] 97.5% | viability [5] 96.5% | inhibition [6] 1.53% | RAM network inhibition [7] 4.9%

CCOC(=O)C1CCCN(C(=O)c2cn(CC)c3ccc(S(=O)(=O)N(C)C)cc3c2=O)C1 (configuration not stated)
inactive: growth inhibition [1] -5.92% | growth inhibition [2] -15.5% | viability increase [3] -0.67% | viability [4] 108% | viability [5] 102% | inhibition [6] 0.85% | RAM network inhibition [7] 0.1%

Cc1ccnc(SCCn2c(N3CCCCC3)nc3c2c(=O)[nH]c(=O)n3C)n1
inactive: growth inhibition [1] -8.7% | growth inhibition [2] -5.05% | viability increase [3] 0.17% | viability [4] 101% | viability [5] 107% | inhibition [6] 1.52% | RAM network inhibition [7] 2.14%

CCSc1nnc(Cn2c(=O)sc3ccccc32)n1C
inactive: growth inhibition [1] -8.03% | growth inhibition [2] 5.23% | viability increase [3] -0.33% | viability [4] 95.7% | viability [5] 96.2% | inhibition [6] 0.71% | RAM network inhibition [7] -0.45%

CCN(CC)C(=O)c1cn(CC)c(=O)c2cc(OC)c(OC)cc12
inactive: growth inhibition [1] -18.9% | growth inhibition [2] 2.04% | viability increase [3] -3.37% | viability [4] 103% | inhibition [6] 0.93% | RAM network inhibition [7] 2.76%

CCOC(=O)N1CCN(c2nc(SC)nc3sc4c(c23)CC(C)(C)OC4)CC1
inactive: growth inhibition [1] 2.38% | growth inhibition [2] -0.985% | viability increase [3] -5.82% | viability [4] 87.5% | inhibition [6] 0.54% | RAM network inhibition [7] 9.5%

CN(C)c1ccnc2sc(C(=O)NCc3ccccc3)c(N)c12
inactive: growth inhibition [1] -17.2% | growth inhibition [2] 17.5% | viability increase [3] -2.17% | viability [4] 81.3% | viability [5] 78.7% | inhibition [6] 2.11% | RAM network inhibition [7] 1.39%

Cc1nn(Cc2ccc(Cl)c(Cl)c2)c(C)c1NC(=O)c1cc(C2CC2)on1
inactive: growth inhibition [1] -10.7% | growth inhibition [2] 1.77% | viability increase [3] 1.41% | viability [4] 79% | viability [5] 84.7% | inhibition [6] 0.125% | RAM network inhibition [7] 2.79%

— PubChem BioAssay
